In ChEMBL document CHEMBL2375299, “Synthesis and structure-activity relationships of carboxylic acid derivatives of pyridoxal as P2X receptor antagonists” (Bioorg Med Chem, 2013) one finds inhibition, IC50 and Ratio IC50 data, which are given here for 16 molecules.

Each structure is given as a SMILES string. Calls of active or inactive are those of the source. The rule behind the calls is not given here.

The target in assay [1] is T1, P2X purinoceptor 3 (Homo sapiens) (UniProt P56373).
T1 sequence (whole entry): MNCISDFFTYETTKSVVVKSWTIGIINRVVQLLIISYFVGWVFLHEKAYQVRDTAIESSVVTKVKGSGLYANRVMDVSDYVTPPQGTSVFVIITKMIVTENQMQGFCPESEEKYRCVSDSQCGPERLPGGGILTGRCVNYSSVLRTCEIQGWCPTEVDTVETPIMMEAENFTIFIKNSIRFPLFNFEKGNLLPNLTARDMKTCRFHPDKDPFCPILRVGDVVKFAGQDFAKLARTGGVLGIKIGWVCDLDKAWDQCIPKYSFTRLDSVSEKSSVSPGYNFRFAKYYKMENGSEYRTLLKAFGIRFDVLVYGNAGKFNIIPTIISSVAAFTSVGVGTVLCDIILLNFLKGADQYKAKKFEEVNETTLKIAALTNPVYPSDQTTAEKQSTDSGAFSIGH
Briefly: Antagonist activity at human recombinant P2X3 receptor expressed in Xenopus oocytes assessed as inhibition of ATP-induced ion current at 10 uM incubated for 20 mins prior to ATP-induction by two-electrode voltage clamp assay. In kind it is cell-based. To be noted: Oocyte. The method in brief:
(§1)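 Defolliculated Xenopus oocytes were injected with mouse P2X1 or human P2X3 cRNA (40 nL, 1 μg/mL), held 24 h at 18 °C in Barth's solution, then stored at 4 °C for up to 12 days. Two-electrode voltage clamp was run at Vh −70 mV with superfusion of Ringer's solution (pH 7.5, 18 °C). Compound was applied 20 min before 2 μM ATP (60–120 s), followed by 20 min washout. Mean ± SEM, n = 4 oocyte batches.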

In assay [2] the target is T2, P2X purinoceptor 1 (Mus musculus) (UniProt P51576).
T2 sequence (whole entry): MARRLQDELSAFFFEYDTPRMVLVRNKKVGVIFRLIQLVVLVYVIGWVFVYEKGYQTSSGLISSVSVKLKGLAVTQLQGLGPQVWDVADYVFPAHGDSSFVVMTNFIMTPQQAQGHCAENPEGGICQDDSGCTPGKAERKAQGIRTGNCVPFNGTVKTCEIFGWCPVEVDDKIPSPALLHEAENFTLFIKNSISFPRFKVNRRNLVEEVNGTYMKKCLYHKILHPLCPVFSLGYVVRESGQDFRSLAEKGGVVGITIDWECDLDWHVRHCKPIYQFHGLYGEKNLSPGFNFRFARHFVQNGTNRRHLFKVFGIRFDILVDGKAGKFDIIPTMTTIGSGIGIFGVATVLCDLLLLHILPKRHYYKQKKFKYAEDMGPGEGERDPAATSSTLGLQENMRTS
Briefly: Antagonist activity at mouse recombinant P2X1 receptor expressed in Xenopus oocytes assessed as inhibition of ATP-induced ion current at 10 uM incubated for 20 mins prior to ATP-induction by two-electrode voltage clamp assay. In kind it is cell-based. As to conditions: Oocyte. A digest of the protocol:
as §1
On the technique in general: Two-electrode voltage clamp holds a large cell at a set potential and records current.

The target of assay [3] is T3, P2X purinoceptor 7 (Homo sapiens, UniProt Q99572).
T3 sequence (Q99572 whole entry): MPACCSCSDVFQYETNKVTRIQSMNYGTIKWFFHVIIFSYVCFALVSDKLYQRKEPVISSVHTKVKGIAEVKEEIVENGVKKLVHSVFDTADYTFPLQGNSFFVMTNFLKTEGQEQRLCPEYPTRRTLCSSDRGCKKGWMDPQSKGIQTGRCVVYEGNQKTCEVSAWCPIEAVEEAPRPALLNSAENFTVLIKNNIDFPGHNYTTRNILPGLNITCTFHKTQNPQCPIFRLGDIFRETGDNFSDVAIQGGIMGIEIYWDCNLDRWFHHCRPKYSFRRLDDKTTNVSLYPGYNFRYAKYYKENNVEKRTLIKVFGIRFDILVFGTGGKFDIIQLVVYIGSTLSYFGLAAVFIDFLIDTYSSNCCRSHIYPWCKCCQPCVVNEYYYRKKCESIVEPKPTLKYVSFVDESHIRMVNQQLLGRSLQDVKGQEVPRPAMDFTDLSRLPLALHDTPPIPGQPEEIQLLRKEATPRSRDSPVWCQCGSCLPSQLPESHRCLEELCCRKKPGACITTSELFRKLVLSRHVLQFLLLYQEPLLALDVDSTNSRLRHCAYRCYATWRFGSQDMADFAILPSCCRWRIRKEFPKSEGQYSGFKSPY
As to the kind of experiment: Antagonist activity at P2X7 receptor (unknown origin).

Assay [4] has as its target T4, P2X purinoceptor 7 (Homo sapiens) (UniProt Q99572).
T4 sequence (whole entry): T3 sequence (Q99572 whole entry)
As to the kind of experiment: Antagonist activity at human P2X7 receptor expressed in HEK293 cells assessed as inhibition of BzATP-induced ethidium bromide uptake at 10 uM after 120 mins by fluorimetric analysis. In kind it is cell-based. A digest of the protocol:
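HEK293 cells stably expressing hP2X7 were grown in DMEM with 10% FBS, trypsinized and resuspended at 2.5×10^6 cells/mL in HEPES/N-methyl-D-glucamine/KCl/glucose/0.5 mM CaCl2 buffer, pH 7.4, with 100 μM ethidium bromide. Cells were added at 2×10^5 per well to BzATP. After 120 min at 37 °C, ethidium fluorescence was read at ex 530 / em 590 nm.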

In assay [5] the target is T1, P2X purinoceptor 3 (Homo sapiens). Briefly: Antagonist activity at human recombinant P2X3 receptor expressed in Xenopus oocytes assessed as inhibition of ATP-induced ion current at 100 nM incubated for 20 mins prior to ATP-induction by two-electrode voltage clamp assay. In kind it is cell-based. To be noted: Oocyte. A digest of the protocol: as §1
Assay [6] addresses T2, P2X purinoceptor 1 (Mus musculus). Briefly: Antagonist activity at mouse recombinant P2X1 receptor expressed in Xenopus oocytes assessed as inhibition of ATP-induced ion current at 100 nM incubated for 20 mins prior to ATP-induction by two-electrode voltage clamp assay. To be noted: Oocyte. In kind it is cell-based. The method in brief:
as §1

Assay [7] is described as follows: Selectivity ratio of IC50 for mouse recombinant P2X1 receptor to IC50 for human recombinant P2X3 receptor.
The target in assay [8] is T5, P2X purinoceptor 3 (Homo sapiens, UniProt P56373).
T5 sequence (P56373 whole entry): T1 sequence (whole entry)
Briefly: Antagonist activity at human recombinant P2X3 receptor expressed in Xenopus oocytes assessed as inhibition of ATP-induced ion current incubated for 20 mins prior to ATP-induction by two-electrode voltage clamp assay. In kind it is cell-based, Oocyte. The method in brief:
as §1

Assay [9] concerns the target T6, P2X purinoceptor 1 (Mus musculus, UniProt P51576).
T6 sequence (P51576 whole entry): T2 sequence (whole entry)
As to the kind of experiment: (§2) Antagonist activity at mouse recombinant P2X1 receptor expressed in Xenopus oocytes assessed as inhibition of ATP-induced ion current incubated for 20 mins prior to ATP-induction by two-electrode voltage clamp assay. In kind it is cell-based, Oocyte. A digest of the protocol:
as §1

Assay [10] addresses T2, P2X purinoceptor 1 (Mus musculus). As to the kind of experiment: Antagonist activity at mouse recombinant P2X1 receptor expressed in Xenopus oocytes assessed as inhibition of ATP-induced ion current incubated for 20 mins prior to ATP-induction measured after compound washout by two-electrode voltage clamp assay. In kind it is cell-based. As to conditions: Oocyte. The method in brief:
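Oocytes expressing mP2X1 were superfused with compound for 20 min before 2 μM ATP. Reversibility was checked by recording the ATP current after washout (20 min wash between ATP applications). Recordings used two-electrode voltage clamp at −70 mV in Ringer's solution, pH 7.5, 18 °C.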

Assay [11] shares this target. Described as §2. In kind it is cell-based. As to conditions: Oocyte. A digest of the protocol: as §1
The target in assay [12] is T7, P2X purinoceptor 1 (Homo sapiens, UniProt P51575).
T7 sequence (P51575 whole entry): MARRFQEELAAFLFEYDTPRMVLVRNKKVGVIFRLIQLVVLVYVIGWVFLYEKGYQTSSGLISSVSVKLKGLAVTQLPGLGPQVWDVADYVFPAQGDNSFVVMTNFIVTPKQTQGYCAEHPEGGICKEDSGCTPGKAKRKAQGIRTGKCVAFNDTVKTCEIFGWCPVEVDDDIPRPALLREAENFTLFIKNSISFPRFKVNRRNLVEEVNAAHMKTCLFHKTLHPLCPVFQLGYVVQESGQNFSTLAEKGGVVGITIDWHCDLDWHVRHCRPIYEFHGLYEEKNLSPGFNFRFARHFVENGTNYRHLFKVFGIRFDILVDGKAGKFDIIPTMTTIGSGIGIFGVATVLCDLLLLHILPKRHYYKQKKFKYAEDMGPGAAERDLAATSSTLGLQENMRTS
As to the kind of experiment: Antagonist activity at P2X1 receptor (unknown origin).

By inhibition is commonly meant the change of the read-out against control, counted positive when it falls. In the case of `Cc1ncc(CN(CCC(=O)O)Cc2ccccc2)c(C(=O)O)c1O`, the inhibition result in assay [1] and in assay [2] was “inactive” in each case.

As for `Cc1ncc(CN(CCC(=O)O)Cc2ccccc2)c(C=O)c1O`, the inhibition entry in assay [1] and in [2] was “inactive” each time.

In the case of `Cc1ncc(CCC(=O)O)c(C=O)c1O`, the inhibition in [1] worked out at 22.3%; in [2], 19.5%.

One may read the IC50 as the concentration at which inhibition is half-maximal. With `Cc1nc(/N=N/c2ccc(C(=O)O)cc2)c(COP(=O)(O)O)c(C=O)c1O`, the half-maximal inhibitory concentration (IC50) in [3] came to 600 nM.

Take `Cc1nc(/N=N/c2ccc(C(=O)O)cc2)c(CCC(=O)O)c(C(=O)O)c1O`: the inhibition in assay [4] is < 50%; in assay [5], 25.7%; in assay [6], 51.7%.

Regarding `Cc1nc(/N=N/c2ccc(S(=O)(=O)O)cc2)c(CCC(=O)O)c(C=O)c1O`, the results for the inhibition in assay [4], in [5] and in assay [6] were < 50%, 46.5% and 41.8%, respectively.

On to `Cc1nc(/N=N/c2ccc(S(=O)(=O)O)cc2)c(CCC(=O)O)c(C(=O)O)c1O`, for which the inhibition is < 50% in assay [4], 37.6% in assay [5] and 57.6% in assay [6].

For the molecule `Cc1nc(/N=N/c2cc(S(=O)(=O)O)ccc2S(=O)(=O)O)c(COP(=O)(O)O)c(C=O)c1O` [ISOPPADS], the Ratio IC50 in [7] worked out at 0.3. Moreover, the results for the IC50 in [8] and in [9] were 96.2 nM and 30.7 nM, respectively.

For `Cc1nc(/N=N/c2cc(S(=O)(=O)O)c3cc([N+](=O)[O-])cc(S(=O)(=O)O)c3c2)c(COP(=O)(O)O)c(C=O)c1O`, in [3], the IC50 was determined as 600 nM.

On to `Cc1ncc(CCC(=O)O)c(C(=O)O)c1O`, for which the inhibition in assay [1] is 15.2%; in assay [2], 14.8%.

In the case of `Cc1ncc(/C=C/C(=O)O)c(C(=O)O)c1O`, the inhibition result in assay [1] and in assay [2] was “inactive” in each case.

In the case of `Cc1nc(/N=N/c2cc(S(=O)(=O)O)ccc2S(=O)(=O)O)c(CCC(=O)O)c(C=O)c1O`, the Ratio IC50 in assay [7] was determined as 0.7. The inhibition was < 50% in assay [4], “Dose-dependent effect” in assay [11], 40.1% in assay [5] and 58.6% in assay [6]. Moreover, in [10], the inhibition result is “inactive”.

`Cc1ncc(COP(=O)(O)O)c(C=O)c1O` [PYRIDOXAL PHOSPHATE ANHYDROUS] gave a half-maximal inhibitory concentration (IC50) in assay [12] of 10000 nM. Also, the inhibition in [1] came out at 20.1%; in assay [2], 13.2%.

On to `Cc1nc(/N=N/c2ccc(C(=O)O)cc2)c(CCC(=O)O)c(C=O)c1O`, for which the Ratio IC50 in assay [7] turned out to be 1.6. Further, the values for the inhibition in assay [4], in assay [5] and in [6] were < 50%, 56.3% and 48.5%, respectively.

As to `Cc1nc(/N=N/c2cc(S(=O)(=O)O)ccc2S(=O)(=O)O)c(CCC(=O)O)c(C(=O)O)c1O`, the inhibition was < 50% in assay [4], 45.7% in [5] and 60.2% in [6].

With `Cc1ncc(/C=C/C(=O)O)c(C=O)c1O`, the inhibition in assay [1] stood at 9.3%; in assay [2] it was 7.4%.
